Source: ChEMBL document CHEMBL1155141, “Pyrophosphorolytic excision of nonobligate chain terminators by hepatitis C virus NS5B polymerase” (Antimicrob Agents Chemother, 2007)
Calls of active or inactive are those of the source. No cut-off for these calls is given here.

Columns and labels:
[1] = test system: Hepacivirus hominis; test: Ratio of IC50 for HCV NS5B polymerase S282T mutant to IC50 for HCV NS5B polymerase by single-nucleotide incorporation assay
In short: (§1)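 Run 30 min with 3 μM each NTP, competing nucleotide 300 nM. Full-length product was resolved on urea gels and quantified by phosphorimager. IC50 came from a four-parameter logistic fit, three independent experiments. The ratio is S282T IC50 over wild-type IC50.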

[2] = Inhibition of HCV NS5B polymerase assessed as blocking of full length RNA product formation by single-nucleotide incorporation assay; set-up: species or system Hepacivirus hominis; in short: as §1
[3] = test system: Hepacivirus hominis; test: Inhibition of HCV NS5B polymerase assessed as chain termination of RNA synthesis
[4] = molecular target: RNA-directed RNA polymerase (Hepacivirus hominis, UniProt O39930, S282T); test: Inhibition of HCV NS5B polymerase S282T mutant assessed as blocking of full length RNA product formation by single-nucleotide incorporation assay; in short: as §1
RNA-directed RNA polymerase, sequence (O39930 entry or part of it S282T): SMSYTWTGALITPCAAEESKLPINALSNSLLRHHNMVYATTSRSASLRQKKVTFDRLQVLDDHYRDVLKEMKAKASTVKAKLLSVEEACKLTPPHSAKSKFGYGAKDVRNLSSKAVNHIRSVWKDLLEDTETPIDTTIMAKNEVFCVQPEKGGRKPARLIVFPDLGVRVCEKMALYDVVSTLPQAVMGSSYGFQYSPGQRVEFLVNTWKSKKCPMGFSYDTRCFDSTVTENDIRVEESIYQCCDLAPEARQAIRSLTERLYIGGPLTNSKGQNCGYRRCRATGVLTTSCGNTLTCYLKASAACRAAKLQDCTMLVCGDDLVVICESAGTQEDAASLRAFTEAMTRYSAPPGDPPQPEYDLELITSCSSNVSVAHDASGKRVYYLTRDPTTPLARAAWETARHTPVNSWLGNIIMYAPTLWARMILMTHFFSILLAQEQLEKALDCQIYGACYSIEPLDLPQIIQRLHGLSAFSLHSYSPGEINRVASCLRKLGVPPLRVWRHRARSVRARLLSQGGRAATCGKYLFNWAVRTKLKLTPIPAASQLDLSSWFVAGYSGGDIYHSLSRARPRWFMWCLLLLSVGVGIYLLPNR

SMILES	Ratio IC50 [1]	IC50 [2] [µM]	Activity [3]	IC50 [4] [µM]
Nc1ncnc2c1ncn2[C@@H]1O[C@H](COP(=O)(O)OP(=O)(O)OP(=O)(O)O)C[C@H]1O	2	4.4	Active	8.8
C[C@@]1(O)[C@H](O)[C@@H](COP(=O)(O)OP(=O)(O)OP(=O)(O)O)O[C@H]1n1ccc(N)nc1=O [2'-C-METHYLCYTIDINE TRIPHOSPHATE]	9.5	6.3	–	60
Nc1nc2c(ncn2[C@@H]2O[C@H](COP(=O)(O)OP(=O)(O)OP(=O)(O)O)C[C@H]2O)c(=O)[nH]1	–	–	Active	–
C[C@@]1(O)[C@H](O)[C@@H](COP(=O)(O)OP(=O)(O)OP(=O)(O)O)O[C@H]1n1cnc2c(N)ncnc21	> 24	4.2	–	> 100
O=c1ccn([C@@H]2O[C@H](COP(=O)(O)OP(=O)(O)OP(=O)(O)O)C[C@H]2O)c(=O)[nH]1	–	–	Active	–
Nc1ccn([C@@H]2O[C@H](COP(=O)(O)OP(=O)(O)OP(=O)(O)O)C[C@H]2O)c(=O)n1	1.7	0.46	Active	0.77
